The values below come from ChEMBL document CHEMBL1135207, “Novel route to the synthesis of peptides containing 2-amino-1'-hydroxymethyl ketones and their application as cathepsin K inhibitors” (Bioorg Med Chem Lett, 2002).

One test addresses Cathepsin B (Homo sapiens, UniProt P07858). The test is described as follows: Binding affinity against cathepsin B.
The next test addresses Cathepsin S (Homo sapiens, UniProt P25774). The test is described as follows: Binding affinity of compound was evaluated against cathepsin S.
Another test concerns the target T1, Cathepsin K (Homo sapiens, UniProt P43235).
T1 sequence (P43235 whole entry): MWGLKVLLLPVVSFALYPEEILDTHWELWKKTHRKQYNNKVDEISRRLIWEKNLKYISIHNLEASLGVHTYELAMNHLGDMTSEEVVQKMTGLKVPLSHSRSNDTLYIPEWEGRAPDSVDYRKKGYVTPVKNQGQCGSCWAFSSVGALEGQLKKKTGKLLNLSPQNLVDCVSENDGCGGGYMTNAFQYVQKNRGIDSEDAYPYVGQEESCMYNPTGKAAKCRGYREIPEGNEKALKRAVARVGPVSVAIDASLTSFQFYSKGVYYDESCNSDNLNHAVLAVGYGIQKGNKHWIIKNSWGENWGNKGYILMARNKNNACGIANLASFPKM
The test is described as follows: Binding affinity against cathepsin K.

For another test, the target named is Procathepsin L (Homo sapiens, UniProt P07711). The test is described as follows: Binding affinity of compound was evaluated against cathepsin L. The method, boiled down: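 Then Z-Phe-Arg-AMC 10 µM (at Km) added. AMC release followed kinetically (ex355/em460) at room temperature, with inhibitor-free controls. Apparent Ki by Morrison or Henderson tight-binding fit.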

The structures appear in SMILES notation.

Sequence of Cathepsin S (P25774 whole entry): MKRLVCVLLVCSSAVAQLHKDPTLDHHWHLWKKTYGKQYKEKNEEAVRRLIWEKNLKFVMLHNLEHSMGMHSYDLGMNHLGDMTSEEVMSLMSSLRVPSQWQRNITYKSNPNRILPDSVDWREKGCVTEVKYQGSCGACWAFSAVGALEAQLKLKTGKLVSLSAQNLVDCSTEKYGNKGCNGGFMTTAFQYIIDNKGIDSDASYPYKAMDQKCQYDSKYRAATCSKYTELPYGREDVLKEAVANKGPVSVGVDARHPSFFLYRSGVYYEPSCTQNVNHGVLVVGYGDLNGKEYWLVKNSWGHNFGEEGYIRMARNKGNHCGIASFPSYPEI
Sequence of Procathepsin L (P07711 whole entry): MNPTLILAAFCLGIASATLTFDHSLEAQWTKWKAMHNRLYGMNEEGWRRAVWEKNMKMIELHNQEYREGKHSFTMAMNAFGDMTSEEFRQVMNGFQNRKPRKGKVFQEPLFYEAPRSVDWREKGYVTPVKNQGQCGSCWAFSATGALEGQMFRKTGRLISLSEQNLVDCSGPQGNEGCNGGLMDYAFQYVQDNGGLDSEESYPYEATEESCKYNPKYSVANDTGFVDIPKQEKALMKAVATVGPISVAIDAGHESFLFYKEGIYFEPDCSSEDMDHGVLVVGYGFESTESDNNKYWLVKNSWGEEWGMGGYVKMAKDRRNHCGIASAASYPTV

A word on the Ki: it is the dissociation constant of the complex between target and ligand, obtained from inhibition or displacement. In the case of `COCC(=O)[C@H](CCc1ccccc1)NC(=O)[C@H](CC(C)C)NC(=O)OCc1ccccc1`, the inhibition constant (Ki) at Cathepsin B was over 150000 nM; at Cathepsin S it was 1960 nM; on Cathepsin K, 607 nM; on Procathepsin L, 22300 nM.
For `CC(C)C[C@H](NC(=O)OCc1ccccc1)C(=O)N[C@@H](CCc1ccccc1)C(=O)COCc1ccccc1`, the Ki was 119000 nM on Cathepsin B, 451 nM at Cathepsin S, 1000 nM on Cathepsin K and 6340 nM on Procathepsin L.
For the compound `CC(C)C[C@H](NC(=O)c1ccc(CN)cc1)C(=O)N[C@@H](CCc1ccccc1)C(=O)CO`, the Ki amounted to 1950 nM at Cathepsin B, 46 nM at Cathepsin S, 3 nM at Cathepsin K and 17 nM on Procathepsin L.
As to `CCOCC(=O)[C@H](CCc1ccccc1)NC(=O)[C@H](CC(C)C)NC(=O)OCc1ccccc1`, the Ki at Cathepsin B was over 150000 nM; at Cathepsin S, 4500 nM; at Cathepsin K, 947 nM; on Procathepsin L, 16700 nM.
As to `CCCC[C@H](NC(=O)[C@@H](NC(=O)c1ccc(CN)cc1)C(C)CC)C(=O)CO` (some centres not stated), the Ki at Cathepsin B was 1250 nM; on Cathepsin S it was 460 nM; on Cathepsin K, 20 nM; on Procathepsin L, 130 nM.
On to `CCC(C)[C@H](NC(=O)c1cccc(C(N)=O)c1)C(=O)N[C@@H](CCc1ccccc1)C(=O)CO` (some centres not stated), for which the inhibition constant Ki on Cathepsin B was found to be 1440 nM; at Cathepsin S it was 88 nM; on Cathepsin K it was 111 nM; on Procathepsin L, 790 nM.
Regarding `CC(C)C[C@H](NC(=O)OCc1ccccc1)C(=O)N[C@@H](CCc1ccccc1)C(=O)CO`, the inhibitory constant (Ki) at Cathepsin B is 34700 nM; on Cathepsin S, 188 nM; at Cathepsin K, 25 nM; on Procathepsin L it was 640 nM.
Regarding `CCC(C)[C@H](NC(=O)c1cccc(CN)c1)C(=O)N[C@@H](CCc1ccccc1)C(=O)CO` (some centres not stated), the Ki was 270 nM at Cathepsin B, 180 nM at Cathepsin S, 4 nM on Cathepsin K and 81 nM at Procathepsin L.
On to `CC(=O)[C@H](CCc1ccccc1)NC(=O)[C@H](CC(C)C)NC(=O)OCc1ccccc1`, for which the inhibitory constant (Ki) at Cathepsin B was 519000 nM; at Cathepsin K it was 1440 nM.
On to `CCCC[C@H](NC(=O)[C@@H](NC(=O)c1cccc(C(N)=O)c1)C(C)CC)C(=O)CO` (some centres not stated), for which the Ki at Cathepsin B stood at 1140 nM; at Cathepsin S it was 110 nM; on Cathepsin K, 110 nM; on Procathepsin L, 760 nM.
Regarding `CCC(C)[C@H](NC(=O)OCc1ccccc1)C(=O)N[C@@H](CCc1ccccc1)C(=O)CO` (some centres not stated), the inhibition constant (Ki) worked out at 32200 nM on Cathepsin B, 811 nM on Cathepsin S, 67 nM on Cathepsin K and 3000 nM on Procathepsin L.
